Active and inactive are the calls of the source. The rule behind the calls is not given here.

Series [1] concerns Mus musculus. Description: Neurotoxicity in mouse assessed as inability to maintain equilibrium on rotarod at 300 mg/kg, ip after 0.5 hrs by rotarod test. The format is toxicity, organism-based. More on the design: dose 300 mg/kg, route intraperitoneal. The conditions noted are these: in vivo. The essentials:
(§1)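 Drug given ip to mice as a suspension in 0.5% methylcellulose. At the stated time after dosing, each mouse was placed on a 1 inch knurled rod turning at 6 rpm. Neurotoxicity = inability to stay balanced at least 1 min in each of three trials. Scored as animals toxic/animals tested in small groups.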
(In the rotarod test animals must keep their balance on a rotating rod.)

For series [2], the system named is Mus musculus. Briefly: Neurotoxicity in mouse assessed as inability to maintain equilibrium on rotarod at 300 mg/kg, ip after 4 hrs by rotarod test. The format is toxicity, organism-based. Also noted: dose 300 mg/kg, route intraperitoneal. Conditions: in vivo. The essentials: as §1
The test system of series [3] is Mus musculus. Briefly: Anticonvulsant activity in mouse assessed as protection against maximal electric shock-induced seizures at 30 mg/kg, ip after 4 hrs. The format is functional, organism-based. More on the design: dose 30 mg/kg. The essentials:
(§2)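 Phase I maximal electroshock screen in mice. Compound given ip as a suspension in 0.5% methylcellulose at 30, 100 or 300 mg/kg, tested at 30 min and 4 h. Small groups (1–8); result is number protected/number tested.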

Series [4] deals with Mus musculus. Description: Neurotoxicity in mouse assessed as inability to maintain equilibrium on rotarod at 30 mg/kg, ip after 4 hrs by rotarod test. The format is toxicity, organism-based. More on the design: dose 30 mg/kg, route intraperitoneal. The conditions noted are these: in vivo. The essentials:
as §1

The subject of series [5] is Mus musculus. Description: Neurotoxicity in mouse assessed as inability to maintain equilibrium on rotarod at 30 mg/kg, ip after 0.5 hrs by rotarod test. It is filed as toxicity, organism-based. More on the design: dose 30 mg/kg, route intraperitoneal. Conditions: in vivo. The essentials:
as §1

In series [6] the test system is Mus musculus. Description: Anticonvulsant activity against subcutaneous pentylenetetrazole-induced seizures in mouse at 100 mg/kg, ip after 4 hrs. The format is functional, organism-based. Also noted: dose 100 mg/kg. The essentials: (§3)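 Phase I screen in mice. Compound given ip as a suspension in 0.5% methylcellulose, read at 30 min and 4 h. Pentylenetetrazole 85 mg/kg in 0.9% NaCl was injected sc into the posterior midline and animals watched ≥30 min. Protection meant no clonic spasm lasting ≥5 s. Groups of 1–8 animals; result is protected/tested.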

The test system of series [7] is Mus musculus. Description: Anticonvulsant activity against subcutaneous pentylenetetrazole-induced seizures in mouse at 30 mg/kg, ip after 0.5 hrs. The format is functional, organism-based. More on the design: dose 30 mg/kg. The essentials:
as §3

Series [8] relates to Mus musculus. Briefly: Anticonvulsant activity against subcutaneous pentylenetetrazole-induced seizures in mouse at 100 mg/kg, ip after 0.5 hrs. It is filed as functional, organism-based. More on the design: dose 100 mg/kg. The essentials:
as §3

For series [9], the system named is Mus musculus. Briefly: Neurotoxicity in mouse assessed as inability to maintain equilibrium on rotarod at 100 mg/kg, ip after 0.5 hrs by rotarod test. The format is toxicity, organism-based. Also noted: dose 100 mg/kg, route intraperitoneal. The conditions noted are these: in vivo. The essentials: as §1
For series [10], the system named is Mus musculus. Description: Anticonvulsant activity against subcutaneous pentylenetetrazole-induced seizures in mouse at 30 mg/kg, ip after 4 hrs. The format is functional, organism-based. More on the design: dose 30 mg/kg. The essentials:
as §3

Series [11] deals with Mus musculus. Briefly: Anticonvulsant activity in mouse assessed as protection against maximal electric shock-induced seizures at 300 mg/kg, ip after 4 hrs. The format is functional, organism-based. More on the design: dose 300 mg/kg. The essentials: as §2
Series [12] deals with Mus musculus. Briefly: Anticonvulsant activity in mouse assessed as protection against maximal electric shock-induced seizures at 100 mg/kg, ip after 4 hrs. It is filed as functional, organism-based. More on the design: dose 100 mg/kg. The essentials:
as §2

For series [13], the system named is Mus musculus. Description: Neurotoxicity in mouse assessed as inability to maintain equilibrium on rotarod at 100 mg/kg, ip after 4 hrs by rotarod test. It is filed as toxicity, organism-based. More on the design: dose 100 mg/kg, route intraperitoneal. Conditions: in vivo. The essentials:
as §1

In series [14] the test system is Mus musculus. Briefly: Anticonvulsant activity in mouse assessed as protection against maximal electric shock-induced seizures at 30 mg/kg, ip after 0.5 hrs. The format is functional, organism-based. More on the design: dose 30 mg/kg. The essentials: as §2
In series [15] the test system is Mus musculus. Description: Anticonvulsant activity in mouse assessed as protection against maximal electric shock-induced seizures at 300 mg/kg, ip after 0.5 hrs. The format is functional, organism-based. Also noted: dose 300 mg/kg. The essentials: as §2
For series [16], the system named is Mus musculus. Briefly: Anticonvulsant activity against subcutaneous pentylenetetrazole-induced seizures in mouse at 300 mg/kg, ip after 4 hrs. More on the design: dose 300 mg/kg. The format is functional, organism-based. The essentials:
as §3

The test system of series [17] is Mus musculus. Briefly: Anticonvulsant activity against subcutaneous pentylenetetrazole-induced seizures in mouse at 300 mg/kg, ip after 0.5 hrs. The format is functional, organism-based. Also noted: dose 300 mg/kg. The essentials:
as §3

The test system of a further series is N1E-115. Description: Blockade of voltage-gated sodium channel in mouse N1E-115 cells assessed as stimulation at 100 umol at -90 mV holding potential by whole-cell patch clamp electrophysiological assay relative to control. It is filed as cell-based. The essentials: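 Whole-cell patch clamp with borosilicate glass electrodes on single cultured N1E-115 neuroblastoma cells. Compound at 100 µmol, holding potential -90 mV. Voltage-dependent sodium current expressed as % of control stimulation (no compound). Results from 5–8 cells averaged with SEM; significance by Student's t-test.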
(In general: Patch clamp records ionic current or voltage across a cell membrane.)

In series [18] the test system is Mus musculus. Briefly: Anticonvulsant activity in mouse assessed as protection against maximal electric shock-induced seizures at 100 mg/kg, ip after 0.5 hrs. The format is functional, organism-based. More on the design: dose 100 mg/kg. The essentials:
as §2

Regarding `Cc1cccc(C)c1OCC(=O)N[C@@H]1CCCC[C@@H]1O`, the Activity result in the series on Mus musculus [1], in the series with Mus musculus [2], in the series on Mus musculus [4], in the series with Mus musculus [5], in the series on Mus musculus [9] and with Mus musculus [13] was “Non-toxic” throughout. Further, the result in the series on Mus musculus [3], in the series with Mus musculus [6], in the series with Mus musculus [7], with Mus musculus [8], in the series with Mus musculus [10] and in the series on Mus musculus [11] was inactive. Besides, the result with Mus musculus [12], with Mus musculus [14], in the series with Mus musculus [16] and in the series on Mus musculus [17] was inactive. Also, the outcome in the series with Mus musculus [15] was Active.

For the compound `NC(=O)N1c2ccccc2C=Cc2ccccc21`, the Activity in the series on N1E-115 amounted to 78%.

With `Nc1nnc(-c2cccc(Cl)c2Cl)c(N)n1`, the Activity with N1E-115 was 67%.

Regarding `Cc1cccc(C)c1OCCNC1CCC(O)CC1` (racemic), the Activity entry is listed as “Toxic” in the series on Mus musculus [1], “Non-toxic” in the series with Mus musculus [4], “Non-toxic” in the series with Mus musculus [5] and “Non-toxic” in the series with Mus musculus [13]. Moreover, the result with Mus musculus [3], in the series with Mus musculus [6], with Mus musculus [7], in the series on Mus musculus [8], in the series with Mus musculus [10] and in the series with Mus musculus [12] was inactive. Further, in the series on Mus musculus [14], the result was inactive. In addition, the result in the series on Mus musculus [18] was Active.

For `Cc1cccc(C)c1OCC(=O)N[C@H]1CCCC[C@H]1O`, the Activity result with Mus musculus [2], with Mus musculus [4], in the series with Mus musculus [5], with Mus musculus [9] and in the series on Mus musculus [13] was “Non-toxic” each time. The outcome with Mus musculus [3], in the series on Mus musculus [6], with Mus musculus [7], in the series on Mus musculus [8], in the series on Mus musculus [10] and with Mus musculus [11] was inactive. The result in the series with Mus musculus [12], with Mus musculus [14] and in the series on Mus musculus [16] was inactive. Further, the outcome in the series on Mus musculus [15] and in the series on Mus musculus [17] was Active.

The values are drawn from ChEMBL document CHEMBL1921792, “Synthesis and anticonvulsant activity of trans- and cis-2-(2,6-dimethylphenoxy)-N-(2- or 4-hydroxycyclohexyl)acetamides and their amine analogs” (Bioorg Med Chem, 2011).
